An excerpt weighted towards active compounds, which were near 4% of everything screened.
KCNK9 block = KCNK9 potassium channel inhibitors, primary screen, HEK293 cells, thallium flux. FluxOR thallium flux fluorescence; hits give low values. B-score at 10 µM. 310,000 tested, 1.2% active. AID 488922, 2010;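 active means ratio B-score over 3 SD below the library mean, with starting fluorescence within 5 SD of its mean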;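 further: negative B-score means less thallium flux so channel inhibition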
PHOSPHO1 block = PubChem AID 1565; Phosphoethanolamine/phosphocholine phosphatase (Homo sapiens), Q8TCT1; recombinant PHOSPHO1, absorbance phosphatase assay; inhibition, % at 13.3 µM; 290,000 tested, 1.1% active; in the data active means inhibition above about 60%
KCNK3 block = human KCNK3 channel inhibitors, primary screen, CHO cells, FluxOR thallium flux, B-score; Potassium channel subfamily K member 3 (Homo sapiens), O14649; FluxOR fluorescence; hits give low values; B-score at 10 µM; 340,000 tested, 0.84% active;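 active means B-score under library mean minus 4 SD, starting fluorescence ratio at most library mean plus 5 SD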;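 further: more negative B-score means stronger inhibition of thallium flux through KCNK3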
KCNQ1 inh = inhibitors of human KCNQ1 channel, primary screen, cell-based, thallium flux, high-throughput | AID 2642, 2010 | Potassium voltage-gated channel subfamily KQT member 1 (Homo sapiens), P51787 | CHO-K1 KCNQ1, FluxOR thallium flux fluorescence; hits give high values | 310,000 tested, 1.3% active | B-score at 10 µM;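 active means compounds whose thallium flux B-score, printed positive for inhibition, exceeds three library SD while starting fluorescence stays within three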;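 further: channel opened by potassium depolarization with thallium stimulus after 20 min compound exposure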
Target sequence (P51787 whole entry, looked up): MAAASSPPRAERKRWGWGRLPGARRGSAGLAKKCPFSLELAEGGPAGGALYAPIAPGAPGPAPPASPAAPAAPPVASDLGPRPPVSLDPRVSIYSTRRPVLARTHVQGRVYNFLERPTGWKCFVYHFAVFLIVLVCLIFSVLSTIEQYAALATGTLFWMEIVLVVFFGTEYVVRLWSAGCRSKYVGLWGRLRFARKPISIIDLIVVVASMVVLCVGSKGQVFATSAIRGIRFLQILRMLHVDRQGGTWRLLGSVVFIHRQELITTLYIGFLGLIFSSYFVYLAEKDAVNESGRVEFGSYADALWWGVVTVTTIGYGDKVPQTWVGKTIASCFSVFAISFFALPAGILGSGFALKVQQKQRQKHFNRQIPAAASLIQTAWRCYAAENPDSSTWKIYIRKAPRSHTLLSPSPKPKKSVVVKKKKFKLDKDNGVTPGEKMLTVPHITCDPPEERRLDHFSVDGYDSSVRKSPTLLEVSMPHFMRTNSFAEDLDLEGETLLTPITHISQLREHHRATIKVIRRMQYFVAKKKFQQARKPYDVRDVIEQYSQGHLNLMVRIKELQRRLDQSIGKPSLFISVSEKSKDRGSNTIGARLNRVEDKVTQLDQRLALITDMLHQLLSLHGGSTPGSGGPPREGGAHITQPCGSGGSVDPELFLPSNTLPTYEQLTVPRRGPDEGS
hERG protect = hERG rescue from dofetilide block, primary screen, cell-based, CHO-hERG, FluxOR thallium flux, dofetilide IC70; Voltage-gated inwardly rectifying potassium channel KCNH2 (Homo sapiens), Q12809; dofetilide IC70 present; activation (rescue from dofetilide block), less the hit threshold, % at 10 µM; 310,000 tested, 0.51% active;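 active means activation above the mean of controls blocked by dofetilide plus 5 SD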;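 further: thallium influx through hERG after potassium depolarization seen as dye fluorescence rise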
KCNQ1 act = potentiators or activators of KCNQ1 channel, primary screen, cell-based, thallium flux, high-throughput; Potassium voltage-gated channel subfamily KQT member 1 (Homo sapiens), P51787; CHO-K1 KCNQ1, thallium flux FluxOR fluorescence; hits give high values; B-score at 10 µM; 310,000 tested, 0.35% active; AID 2648, 2010;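 active means fluorescence ratio B-score, a plate-corrected score, at least three library SD, with initial intensity B-score within 5 SD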
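Assay system: CHO-K1 cells stably expressing KCNQ1. Medium: assay buffer for compound exposure, DMSO matched across wells. Timing: 37 °C overnight plating, 90-min dark dye load, 20-min compound pretreatment. Signal: kinetic FluxOR fluorescence, 10 s baseline plus 110 s post-stimulus.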
KCNK9 inh conf = KCNK9 potassium channel inhibitors, confirmation, HEK293 cells, thallium flux, duplicate; 4,900 tested, 43% active; AID 492992, 2010; inhibition, % at 10 µM; shares compounds with KCNK9 block; FluxOR thallium flux fluorescence;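 active means thallium signal inhibited by more than 5 SD of the compound-free buffer control wells, on both duplicate plates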;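 further: 0% = assay buffer control wells without compound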
Kir2-1 spec = mouse Kir2.1 channel inhibition, confirmation, selectivity assay for KCNK9 modulator project, cell-based, HEK293, thallium flux; shares compounds with KCNK9 block; Kir2.1 cells, FluxOR thallium flux fluorescence; inhibition, % at 10 µM; 4,900 tested, 4% active; AID 492993, 2010;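 active means thallium signal drop more than 5 SD beyond the mean of the no-compound control wells, seen in both duplicate plates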;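 further: signal is fluorescence rise after thallium addition divided by baseline fluorescence; plate controls were assay buffer only for no effect and full block by chlorpromazine control for full effect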
HEK293 Tl ctr = thallium flux in non-induced HEK293 cells, confirmation, counter-screen for KCNK9 inhibitor project, cell-based, second counter screen, non-induced KCNK9-HEK293; shares compounds with KCNK9 block; FluxOR thallium flux; inhibition, % at 10 µM; 4,900 tested, 40% active;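 active means thallium signal drop beyond 5 SD of the untreated control mean, on both duplicate plates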;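 further: plate controls were buffer only IC0 wells for no effect and SID17386958 at its maximal inhibitory level for full effect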
The depositor's hits bear a star; i = inactive; / = no result given.

SMILES | KCNK9 block | PHOSPHO1 block | KCNK3 block | KCNQ1 inh | hERG protect | KCNQ1 act | KCNK9 inh conf | Kir2-1 spec | HEK293 Tl ctr
CN(Cc1ccc(F)cc1)Cc1nc(CCc2ccccc2)no1 | i | 47.7 | i | i | -12.7 | i | i | i | i
O=C(NCCOc1ccc(Cl)cc1)C1CC(=O)N(c2ccc(F)cc2)C1 (configuration not stated) | i | 20.1 | i | i | -3.0 | i | / | / | /
COc1ccccc1CN1C[C@@H]2C[C@@H](c3ccc4nsnc4c3)N3CCC[C@@]23C1=O | i | 5.1 | i | i | -6.8 | i | / | / | /
Cc1c(C(=O)CN2CCN(c3ccccc3)CC2)c2ccccc2n1C | i | 5.2 | i | i | -6.4 | i | i | i | i
CCCSc1ccc2nc(-c3ccccc3)cn2c1 | i | -11.7 | i | i | -1.6 | i | / | / | /
Cn1c(=O)c2c3c(sc2n2c(SCC(N)=O)nnc12)CC(C(C)(C)C)CC3 (configuration not stated) | i | 18.0 | i | i | -2.2 | i | / | / | /
O=C1CC(N(CCc2ccccc2)C(=S)Nc2ccccc2)C(=O)N1c1ccccc1 (configuration not stated) | i | 0.0 | i | i | -3.5 | i | / | / | /
COc1ccc(N2CCN(CC(=O)Nc3ccc(C)cc3)CC2)cc1 | i | / | i | i | -3.2 | i | / | / | /
COc1ccc(C(=O)C2CCCN(C(=O)c3cc(C(C)C)no3)C2)cc1F (configuration not stated) | i | 0.8 | i | i | -5.2 | i | i | i | i
Cc1ccc(NC2CCCN(C(=O)CCc3scnc3C)C2)cc1C (configuration not stated) | i | 9.0 | i | i | -10.4 | i | / | / | /
Cc1cc(C(=O)COC(=O)c2ccccc2O)c(C)n1Cc1cccs1 | i | 3.4 | i | i | -10.8 | i | / | / | /
COC(=O)C1=NN(c2ccc(C)cc2)C2C(=O)N(c3ccccc3OC)C(=O)C12 (configuration not stated) | i | 23.6 | i | i | -0.5 | i | / | / | /
C=CCc1ccc(OCCCOc2ccc(C)c(C)c2)c(OC)c1 | i | -7.1 | i | i | -11.4 | i | i | i | i
CCc1ccc(CN(C)C(=O)c2cc(COc3cc(C)c(Cl)c(C)c3)on2)nc1 | i | 42.2 | i | i | -9.6 | i | i | i | i
N#Cc1cccc(NC(=O)CNC(=O)Cc2ccccc2)c1 | i | 23.2 | i | i | -6.9 | i | / | / | /
O=C1C2C3C=CC(C4CC34)C2C(=O)N1/N=C/c1ccc(-c2ccc(Cl)cc2[N+](=O)[O-])o1 (configuration not stated) | i | -13.9 | i | i | -13.6 | i | i | i | i
CC(C)(C)n1nnnc1C(c1cccc(C#N)c1)N1CCC(Cc2ccccc2)CC1 (configuration not stated) | -18* | -3.2 | -11.4* | i | -7.7 | i | 60.5%* | i | 34.5%*
COc1ccc(NC(=S)N(CCc2c(C)[nH]c3ccc(C)cc23)Cc2cccs2)cc1 | -9.64* | -13.5 | i | i | -16.2 | i | i | i | 29.0%*
CC(=NNc1nc2ccccc2s1)c1ccncn1 | / | / | i | / | / | / | / | / | /
COC(=O)C1CN(C(=O)COc2cc(C)c(Cl)c(C)c2)c2ccccc2O1 (configuration not stated) | -9.93* | 28.4 | i | i | -0.8 | i | i | i | 34.0%*
CCOc1ccccc1NC(=O)n1ncc2c(C)cccc21 | -13.3* | 34.0 | i | i | -12.0 | i | i | i | 39.5%*
CSc1nc(N)nc2c1ncn2CC(=O)NCCNc1ccc([N+](=O)[O-])cn1 | / | / | i | / | / | / | / | / | /
COc1cc(NC(=O)c2ccnn2C)c(OC)cc1Cl | i | 34.2 | i | i | -5.8 | i | / | / | /
COc1cc(C)ccc1OCCCCOc1ccccc1C(C)=O | i | 18.6 | i | i | -17.4 | i | i | i | i
Cc1cc(Cl)nc(Cl)c1C(=O)NCc1ccc(Cl)cc1 | i | 28.4 | i | i | -9.2 | i | / | / | /
SMILES | KCNK9 block | PHOSPHO1 block | KCNK3 block | KCNQ1 inh | hERG protect | KCNQ1 act | KCNK9 inh conf | Kir2-1 spec | HEK293 Tl ctr
CCN(CC(=O)Nc1c(F)cccc1F)C(=O)CCOc1ccccc1 | i | / | i | i | -4.0 | i | / | / | /
O=C1CC(N(CCc2ccccc2)C(=S)Nc2cc(Cl)ccc2Cl)C(=O)N1c1c(Cl)cccc1Cl (configuration not stated) | -9.58* | 12.8 | i | i | -3.6 | i | 42.0%* | i | i
COc1ccc(NC(=O)CN2CCN(c3c(C)cc(C)cc3C)CC2)cc1 | i | 19.3 | i | i | -8.5 | i | i | 39.5%* | i
COc1ccccc1N(C(=O)NCc1ccccc1)C1=NCC(C)S1 (configuration not stated) | i | 7.4 | i | i | -4.2 | i | i | i | i
COc1ccc(C(=O)C2CCCN(C(=O)c3ccc(C(C)=O)s3)C2)c(C)c1 (configuration not stated) | i | 21.8 | i | i | -12.8 | i | i | i | i
Cc1cc(C)c(O)c(CN(C)Cc2cc(Cl)cc(Cl)c2O)c1 | / | / | i | / | / | / | / | / | /
C=CCSc1nc(C)cc2c1C(=O)OC2 | i | 5.9 | i | i | -11.6 | i | / | / | /
CC1CN(S(=O)(=O)c2ccccc2)CN1C(=O)N1CCOCC1 (configuration not stated) | i | -1.8 | i | i | -5.1 | i | / | / | /
